Rows were chosen to be rich in hits. Some 2.4% of all compounds tested hit in one or more screens of this group.
M18AAP inhibitor – blocks P. falciparum M18 aspartyl aminopeptidase. recombinant PfM18AAP, H-Glu-NHMec fluorogenic cleavage. inhibition, % at 7.35 µM. 290,000 tested, 1.2% active;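 active = inhibition above the campaign mean inhibition over all tested compounds plus 3 SD, cut at about 28% in these data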;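 also: 0% = plate median of test compound wells and 100% = 2 mM ZnCl2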
PfGluPho inh – PfG6PD (Plasmodium falciparum) enzyme inhibition; PfGluPho enzyme, NADPH resazurin-diaphorase fluorescence; inhibition, % at 20 µM; 350,000 tested, 0.78% active; AID 504690;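 active = inhibition reaching at least a set limit at 20 µM in the primary screen, cut at about 59% in these data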;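 also: 0% = DMSO wells with substrate and 100% = DMSO wells lacking glucose-6-phosphate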
A3G deaminase – inhibitors of human APOBEC3G DNA deaminase | recombinant A3G, ssDNA deamination FAM/TAMRA fluorescence | inhibition, % at 20 µM | AID 493012 | Q9HC16 | 330,000 tested, 0.28% active;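 active = inhibition of at least 40% at 20 µM, with no more than 30% in the related APOBEC3A deaminase screen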;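 also: plate controls were DMSO wells with A3G for no effect and wells lacking A3G enzyme for full effect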
Target sequence (Q9HC16 whole entry, looked up): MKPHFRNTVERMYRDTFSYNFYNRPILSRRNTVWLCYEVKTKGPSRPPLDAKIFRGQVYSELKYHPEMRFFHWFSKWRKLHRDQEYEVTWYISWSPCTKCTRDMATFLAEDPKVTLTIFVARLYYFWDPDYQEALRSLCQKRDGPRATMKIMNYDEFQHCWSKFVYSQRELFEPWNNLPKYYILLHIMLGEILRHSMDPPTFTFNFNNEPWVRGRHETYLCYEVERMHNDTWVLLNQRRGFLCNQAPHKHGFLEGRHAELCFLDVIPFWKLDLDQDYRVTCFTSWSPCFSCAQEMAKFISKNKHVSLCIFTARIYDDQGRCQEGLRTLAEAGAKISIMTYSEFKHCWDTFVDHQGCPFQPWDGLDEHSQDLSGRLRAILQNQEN
APOBEC3A inh – inhibitors of human APOBEC3A DNA deaminase. P31941. recombinant A3A, FAM/TAMRA ssDNA deamination fluorescence. inhibition, % at 20 µM. 330,000 tested, 0.41% active. AID 493011;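 active = at least 40% inhibition at 20 µM here, with at most 30% in a related deaminase screen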;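 also: plate controls were A3A with DMSO for no effect and wells lacking A3A enzyme for full effect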
SUMO HTRF inh – blocks human SUMOylation mediated by UBC9 | inhibition, % at 35 µM | P63279 | HTRF SUMOylation assay, SAE1/SAE2 + UBC9, in vitro | 290,000 tested, 0.36% active; in the data active = inhibition above about 50%, passing the limit was not always enough; inconclusive = no clear call, values can overlap the other calls
Target sequence (P63279 whole entry, looked up): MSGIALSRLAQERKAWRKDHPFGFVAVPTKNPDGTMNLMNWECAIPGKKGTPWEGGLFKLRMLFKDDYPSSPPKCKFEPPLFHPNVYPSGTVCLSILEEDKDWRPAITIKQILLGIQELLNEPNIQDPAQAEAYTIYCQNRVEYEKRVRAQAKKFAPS
HKDC1 inhibitor – inhibitors of human hexokinase HKDC1. inhibition, % at 20 µM. recombinant HKDC1, G6PDH/diaphorase resazurin coupled fluorescence. 340,000 tested, 0.16% active. Q2TB90. AID 493160;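 active = inhibition above about 35% when tested at 20 µM, limit read from the data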;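 also: plate controls were DMSO wells with enzyme for no effect and DMSO wells lacking enzyme for full effect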
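test system = in-house recombinant HK5 (HKDC1) enzyme | amount = HKDC1 at 5 µg/mL | control set = DMSO-enzyme wells negative, buffer-substituted wells positive | compound = one dose of 20 µM, 1% DMSO | schedule = reaction time 90 min, room temperature, protected from light | technique = resorufin fluorescence at 613 nm | reagent = glucose with 1 mM ATP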
The depositor's hits bear a star; ? = inconclusive; . = no result shown.

SMILES | M18AAP inhibitor | PfGluPho inh | A3G deaminase | APOBEC3A inh | SUMO HTRF inh | HKDC1 inhibitor
CCOc1cc(/C=C/c2cc(C(=O)O)c3ccccc3n2)ccc1OC | -4 | -5 | -6 | -5 | 17 | -5
CCCCOc1ccc(/C=C/C(=O)Nc2ccc(C(N)=O)cc2)cc1 | 1 | -11 | -2 | 1 | 51* | 4
Cc1ccc(NC(=O)Nc2ccno2)cc1 | 2 | 18 | -10 | -4 | 72* | -18
O=C(N/N=C/c1cccc(F)c1)c1cc(-c2ccco2)nc2ccccc12 | 10 | 15 | 81 | 93 | 79* | 15
Cc1ccc2nc3c(cc(C(=O)NCc4ccco4)c(=N)n3Cc3ccco3)c(=O)n2c1 | 12 | 28 | 89 | 95 | 74* | 0
COc1cc(/C=C(\C#N)C(=O)NCC2CCCO2)c([N+](=O)[O-])cc1OC (stereo not given) | 30* | -4 | 12 | 25 | 0 | 0
COc1ccc(N2CCN(c3ccc(NC(=O)/C=C\C(=O)O)cc3)CC2)cc1 | 31* | 25 | -10 | -10 | 4 | 0
CN1/C(=C\C=N\NC(=O)c2ccccc2Br)C(C)(C)c2ccccc21 | 31* | -18 | -6 | -2 | -2 | 7
CN(C)c1cccc2c(S(=O)(=O)N3CCCC3)cccc12 | 5 | 1 | -4 | 2 | 51* | 9
COc1ccc(C(=O)Nc2cc(Cl)ccc2OC(=O)c2ccc(OC)cc2)cc1 | 1 | 34 | -3 | 1 | 25 | -2
Cc1cnc(NC(=O)CSc2nnc(COc3c(C)cccc3C)o2)s1 | 28* | -14 | -4 | -1 | -6 | 5
CCN1C(=O)/C(=C/C=C2/Sc3ccc4ccccc4c3N2CCO)SC1=S | 50* | 46 | 3 | 3 | ? | 12
Cc1ccc(CNC(=O)Nc2ccc(F)cc2)n1C | 31* | 11 | . | . | -1 | 2
CC1CN(c2oc(COc3ccc(Cl)cc3Cl)nc2C#N)CC(C)O1 (stereo not given) | 2 | 7 | 7 | 8 | -8 | 6
COc1cccc(N/N=C/c2cccc(Br)c2O)c1 | -2 | 30 | 17 | 0 | 22 | 2
CCOc1cc(/C=N/N=C(\N)c2nonc2N)cc(Br)c1OCc1cccc2ccccc12 | 3 | -1 | 0 | 3 | 56* | -3
COc1cc(CNC(C)c2ccccc2)cc(Br)c1OCc1ccc(F)cc1 (stereo not given) | 4 | 15 | -7 | -10 | -24 | -3
Cc1oc2c(c(C)cc3oc(=O)c(CC(=O)NCC(=O)NCC(=O)NCC(C)O)c(C)c32)c1C (stereo not given) | 4 | -3 | -4 | 0 | 60* | 4
COC(=O)/C(C(C)=O)=C(/C=C/C=C/N(C)C)N(C)C | 3 | 6 | 5 | 26 | 6 | -10
Cc1ccc2nc(NNC(=O)c3ccc(S(=O)(=O)N4CCc5ccccc5C4)cc3)sc2c1 | 27 | -28 | -9 | -3 | -5 | -30
C/C(=N\NC(=O)c1cccc(N/N=C(\C)c2ccco2)c1)c1ccco1 | 10 | 18 | . | . | 22 | 8
COC(=O)c1cnc(NNS(=O)(=O)c2ccc(Cl)cc2)nc1C(F)(F)F | 29* | 7 | -5 | -1 | -4 | 0
Cc1oc2c(c(C)cc3oc(=O)c(CC(=O)NCCCO)c(C)c32)c1C | -3 | 3 | -6 | -2 | 47 | 8
CCOc1ccc(-c2noc(CCC(=O)NC)n2)cc1OCC | 0 | -3 | -6 | -5 | 22 | -4
C[C@@]12C(=O)N(c3ccc(F)cc3)C(=O)N1[C@@H]1c3ccccc3OC[C@@H]1[C@H]2c1ccccc1 | -4 | 8 | -2 | 4 | -7 | -1
SMILES | M18AAP inhibitor | PfGluPho inh | A3G deaminase | APOBEC3A inh | SUMO HTRF inh | HKDC1 inhibitor
Cc1c(O)ccc2c(CC(=O)N[C@@H](Cc3ccc(O)cc3)C(=O)O)cc(=O)oc12 | -7 | -2 | -2 | 2 | 53* | -2
CC1(C)OC(=O)C2(Cc3ccccc3N3CCCCC32)C(=O)O1 (stereo not given) | 29* | -17 | -8 | -3 | 27 | -1
CC(=O)C1=C(C)NC(=O)CC1c1ccc(Br)cc1 (stereo not given) | 3 | -1 | -3 | -1 | -1 | 1
Cc1cc(NC(=O)CSc2nc3cc(C(=O)NCCCOC(C)C)ccc3c(=O)n2Cc2ccco2)no1 | -3 | -1 | -14 | -3 | 50* | -2
Cc1ccc(NC(=O)C(CC(C)C)NC(=O)C2CCC(C)CC2)nc1 (stereo not given) | 11 | 1 | -4 | -4 | 12 | -6
O=C(c1cccs1)N1N=C(c2ccccc2)CC1c1ccccc1O (stereo not given) | 12 | -12 | -6 | 24 | 66* | -5
CCCCCn1c(N)c(C#N)c2nc3ccccc3nc21 | 0 | 12 | 6 | -1 | 88* | 9
O=C(c1ccccc1)c1ncc(C(F)(F)F)cc1Cl | -8 | 8 | -1 | 1 | 13 | -9
Nc1ccc(Br)c2cccnc12 | 24 | 63* | -11 | 1 | 80 | 30
CCOc1ccccc1N(C(=O)c1snc(C(N)=O)c1N)C(C(=O)NCCC(C)C)c1ccco1 (stereo not given) | 5 | 2 | -1 | 2 | 11 | 4
Cc1cc(NC(=O)c2ccc3[nH]c(C)c(C)c3c2)ccn1 | 3 | 46 | -3 | -1 | -12 | -4
CN(Cc1ccccc1)C(=O)C1CCC(CNS(=O)(=O)c2cccc3cccnc23)CC1 (stereo not given) | 3 | -2 | -8 | -6 | 0 | -9
Cc1ccccc1Cn1cc(NC(=O)c2noc3c2CC(C(C)(C)C)CC3)cn1 (stereo not given) | -9 | 1 | 0 | 2 | -32 | -6
O=c1[nH]c2ccccc2c2cn(-c3ccccc3)nc12 | -4 | 64* | -6 | -3 | 4 | 15
COc1ccc2[nH]c(=O)c(CN(C3CCCCC3)C(c3nnnn3Cc3ccco3)C(C)C)cc2c1 (stereo not given) | 9 | 88* | 30 | 2 | -2 | 37*
Cc1ccc2nc(SCC(=O)Nc3ccc4[nH]c(=O)[nH]c4c3)[nH]c2c1 | . | 46 | 2 | 1 | . | 23
Cc1ccc(/C=C2\Oc3c(ccc(O)c3CN3CCN(CCO)CC3)C2=O)cc1 | -13 | 9 | -11 | -4 | 42 | 2
COc1ccc(-c2nc(SCC(=O)Nc3cc(C)on3)n[nH]2)cc1 | -10 | 3 | -9 | 1 | 50* | -3
CC1CN(C2CCN(S(=O)(=O)c3ccc(F)cc3)CC2)CC(C)O1 (stereo not given) | -1 | -19 | -6 | -2 | 18 | 1
COc1ccc(C(=O)c2ccccc2Cl)cc1 | -4 | -5 | -5 | 2 | 24 | -6
O=C1/C(=C/C=C/c2ccco2)SC(=S)N1c1ccc(O)cc1 | 15 | 32 | 81 | 93 | 64* | 6
CC1=NN(c2ccccc2)C(=O)/C1=C\c1ccc(Oc2ccc([N+](=O)[O-])cc2[N+](=O)[O-])cc1 | 13 | 29 | -4 | -3 | 95* | 23
COCCNc1nc(-c2cc(-c3ccc(Cl)cc3)on2)cc(C(C)C)n1 | . | 24 | -13 | -5 | -2 | 6
O=C1CNC(=S)N1CCc1ccc(O)c(O)c1 | 69* | 14 | 2 | 2 | -12 | -6

Screening data deposited in PubChem by several laboratories.
